Experiment [1] has as its target 5-hydroxytryptamine receptor 2A (Rattus norvegicus) (UniProt P14842). In words: Efficacy as 5-HT2A receptor-mediated intracellular calcium [Ca2+] mobilization in rat A7r5 cells. The format is functional, cell-based. The procedure, abridged:
(§1)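 Rat A7r5 vascular smooth muscle cells grown in DMEM/10% FBS, seeded at 20 000 cells/well, cultured 2 days. Loaded with calcium dye in HBSS/20 mM HEPES/2.5 mM probenecid pH 7.4 for 1 h at 23 °C. Response is peak minus basal fluorescence, expressed as % of maximal 5-HT response.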
Background: A change in cytosolic calcium serves as a functional read-out for many receptors and channels.

In experiment [2] the target is T1, 5-hydroxytryptamine receptor 2A (Rattus norvegicus, UniProt P14842). In words: Binding affinity for 5-HT2A serotonin receptor. The procedure, abridged: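 Incubated 1 h at 23 °C. Nonspecific binding defined with methiothepin (10 µM final). Ended by vacuum filtration over GF/B filters presoaked in 0.3% polyethyleneimine, washed with ice-cold buffer. Bound counts read by scintillation. IC50 for displacing labelled DOI binding.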
T1 sequence (P14842 whole entry): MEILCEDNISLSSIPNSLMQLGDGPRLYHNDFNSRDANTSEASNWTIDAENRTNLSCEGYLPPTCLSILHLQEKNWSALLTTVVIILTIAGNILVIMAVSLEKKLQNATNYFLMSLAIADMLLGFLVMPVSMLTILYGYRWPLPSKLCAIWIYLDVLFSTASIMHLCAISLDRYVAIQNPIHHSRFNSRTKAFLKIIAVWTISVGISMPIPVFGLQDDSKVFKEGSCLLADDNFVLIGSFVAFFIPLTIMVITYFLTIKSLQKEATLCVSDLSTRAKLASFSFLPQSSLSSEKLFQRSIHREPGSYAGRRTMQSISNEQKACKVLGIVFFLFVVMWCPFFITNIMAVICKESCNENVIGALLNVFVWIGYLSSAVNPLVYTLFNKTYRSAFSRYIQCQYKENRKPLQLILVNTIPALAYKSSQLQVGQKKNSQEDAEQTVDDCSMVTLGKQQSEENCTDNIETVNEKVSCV

For experiment [3], the system named is Monkey. Put plainly: Percent reduction of intraocular pressure after 1 hour following topical ocular administration to normal eye conscious cynomolgus monkeys. Type of experiment: functional, Cercopithecidae. In short, it runs like this: (§2)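 Conscious cynomolgus monkeys dosed topically in the eye with 300 µg in phosphate-buffered saline, pH 7.4. Vehicle was given to test eyes of five or six further animals. IOP measured at baseline and at 1, 3 and 6 h. Values are % reduction from baseline.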

Experiment [4] relates to Monkey. In words: Percent reduction of intraocular pressure after 3 hours following topical ocular administration to normal eye conscious cynomolgus monkeys. The format is functional, Cercopithecidae. In short, it runs like this: as §2
The test system of experiment [5] is Monkey. In words: Percent reduction of intraocular pressure after 6 hours following topical ocular administration to normal eye conscious cynomolgus monkeys. Type of experiment: functional, Cercopithecidae. The procedure, abridged: as §2
The target of experiment [6] is T1, 5-hydroxytryptamine receptor 2A. In words: Serotonin 5-HT2A receptor-mediated intracellular calcium [Ca2+] mobilization in rat A7r5 cells. Type of experiment: functional, cell-based. The procedure, abridged: as §1

In general, Ki refers to a measure of affinity in units of concentration, obtained from inhibition or displacement. Usually EC50 stands for the concentration giving half of the maximal effect.

Sequence of 5-hydroxytryptamine receptor 2A (Rattus norvegicus) (P14842 whole entry): as above

Take `COc1cc([C@H](O)[C@@H](C)N)c(OC)cc1Br`: the Efficacy in experiment [1] was 20%. For the same compound, the affinity in experiment [2], expressed as Ki, was 9.2 nM.
Turning to `COc1cc(C[C@@H](C)N)c(OC)cc1I`, the values for the Reduction in experiment [3], in experiment [4] and in experiment [5] were 15.2%, 31% and 34.4%, respectively.
On to `COc1cc([C@H](O)[C@H](C)N)c(OC)cc1Br`, for which the Efficacy in experiment [1] came out at 16%. In addition, affinity in experiment [2] was put at a Ki of 10 nM.
Take `COc1cc(C(CN)OC)c(OC)cc1Br` (stereo not given): in experiment [1], the Efficacy turned out to be 63%. Besides, in experiment [6], the EC50 worked out at 120 nM. Affinity in experiment [2] was put at a Ki of 2 nM.
Regarding `COc1cc([C@@H](O)[C@@H](C)N)c(OC)cc1Br`, the Reduction in experiment [3] stood at 10.7%; in experiment [4], 19%; in experiment [5], 22.1%. Also, the Efficacy in experiment [1] worked out at 50%. In addition, the EC50 in experiment [6] was found to be 100 nM. The compound also yielded a Ki in experiment [2] of 0.5 nM.
As to `CCC(N)Cc1cc(OC)c(Br)cc1OC` (stereo not given), the Efficacy in experiment [1] stood at 15%. The compound further gave a Ki in experiment [2] of 7.6 nM.
As for `COc1ccc(OC)c(C[C@@H](C)N)c1`, the Efficacy in experiment [1] is 34%. The EC50 in experiment [6] stood at 740 nM. For the same compound, the affinity in experiment [2], expressed as Ki, was 9.2 nM.
In the same order, the values of `COc1cc([C@@H](O)[C@H](C)N)c(OC)cc1Br` are 22%, 840 nM and 1.1 nM.
Turning to `COc1cc([C@H](OC)[C@H](C)N)c(OC)cc1Br`, in experiment [1], the Efficacy stood at 31%. In experiment [6], the EC50 was 1410 nM. Besides, affinity in experiment [2] was put at a Ki of 6 nM.
On to `COc1cc(CC(C)N)c(OC)cc1Br` (stereo not given), for which, in experiment [1], the Efficacy worked out at 38%.
As to `CC[C@H](N)[C@H](O)c1cc(OC)c(Br)cc1OC`, in experiment [1], the Efficacy stood at 5%. In addition, the affinity in experiment [2], expressed as Ki, was 20.3 nM.
On to `COc1cc([C@@H](OC)[C@@H](C)N)c(OC)cc1Br`, for which the Reduction in experiment [3] was determined as 19%; in experiment [4], 27.5%; in experiment [5], 25.5%. Further, the Efficacy in experiment [1] was 93%. Also, the EC50 in experiment [6] came to 130 nM. In experiment [2], the Ki stood at 0.3 nM.
On to `COc1cc(C2CNCCO2)c(OC)cc1Br` (stereo not given), for which the Efficacy in experiment [1] was 4%. In addition, the Ki in experiment [2] amounted to 20.6 nM.
Consider `COc1cc(C(O)CN)c(OC)cc1Br` (stereo not given), for which the Efficacy in experiment [1] amounted to 8%. The compound further returned a Ki in experiment [2] of 2.1 nM.

The values are drawn from ChEMBL document CHEMBL1139435, “Beta-oxygenated analogues of the 5-HT2A serotonin receptor agonist 1-(4-bromo-2,5-dimethoxyphenyl)-2-aminopropane” (J Med Chem, 2004).
